In ChEMBL document CHEMBL1125672, “2-acetylpyridine thiosemicarbazones. 13. Derivatives with antifilarial activity” (1991):

Assays:
Format in all cases: functional
Brugia pahangi [1] = assay: anti-filarial Activity was measured against Brugia pahangi in jirds at 50 mg/kg/day(5 days) dose
Summary of the method: (§1)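 Jirds with established B. pahangi or A. viteae infections were given drug once daily for 5 days by subcutaneous injection, at the maximum tolerated dose and, where supply allowed, graded lower doses. Tolerance was first checked in noninfected jirds with a single 200 mg/kg oral or subcutaneous dose, watching 72 h for excessive weight loss or death. Macrofilarial suppression was the read-out.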

Onchocerca gutturosa [2] = assay: Mean motility score for treated Onchocerca gutturosa involving LLCMK2 feeder cells at a concentration of 1.94*10e-7M at 168 h(O = IMMOTILE)
Summary of the method: (§2)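 One male O. gutturosa per well over LLCMK2 feeder cells in MEM with 10% heat-inactivated FCS, antibiotics and bicarbonate, 5% CO2; compound introduced in DMSO (≤0.016%, equal DMSO in controls). Motility scored 0 (immotile) to 10 (maximal control activity) every 30 min to 4.5 h, then at 1, 2, 3, 4 and 7 days.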

Onchocerca gutturosa [3] = assay: Mean motility score for treated Onchocerca gutturosa involving LLCMK2 feeder cells at a concentration of 1.94*10e-7M at 96 h; summary of the method: as §2
Onchocerca gutturosa [4] = assay: Mean motility score for treated Onchocerca gutturosa involving LLCMK2 feeder cells at a concentration of 1.94*10e-7M at 72 h; summary of the method: as §2
Onchocerca gutturosa [5] = assay: Mean motility score for treated Onchocerca gutturosa involving LLCMK2 feeder cells at a concentration of 1.94*10e-7M at 48 h; summary of the method: as §2
Onchocerca gutturosa [6] = assay: Mean motility score for treated Onchocerca gutturosa involving LLCMK2 feeder cells at a concentration of 1.94*10e-7M at 1 h; summary of the method: as §2
Acanthocheilonema viteae = assay: anti-filarial Activity was measured against Acanthocheilonema viteae in jirds at 100 mg/kg/day(5 days) dose; summary of the method: as §1
Brugia pahangi [7] = assay: anti-filarial Activity was measured against Brugia pahangi in jirds at 100 mg/kg/day(5 days) dose; summary of the method: as §1
Onchocerca gutturosa [8] = assay: Mean motility score for treated Onchocerca gutturosa involving LLCMK2 feeder cells at a concentration of 3.05*10e-9 M at 2.5 h
Summary of the method: (§3)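 Single male O. gutturosa worms (obtained following abattoir slaughter) per well in Eagle's MEM with 10% heat-inactivated fetal calf serum, penicillin, streptomycin, amphotericin B and bicarbonate, over LLCMK2 feeder cells, 5% CO2 in air. Drug dissolved in DMSO; controls received matched DMSO ≤0.016%. Motility scored 0 (immotile) to 10 (maximum control activity) every 30 min to 4.5 h, then days 1, 2, 3, 4, 7.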

Onchocerca gutturosa [9] = assay: Mean motility score for treated Onchocerca gutturosa involving LLCMK2 feeder cells at a concentration of 1.21*10e-8M at 0.5 h; summary of the method: as §2
Onchocerca volvulus = assay: Colorimetric quantification of male Onchocerca volvulus viability, expressed as % inhibition of formazan formation at 5*10e-5 M conc. by using tetrazolium Dye MTT assay
Summary of the method: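 Male O. volvulus dissected from human nodules within 24 h (kept in medium on ice), cultured without feeder cells in medium with 10% serum; drug from DMSO stock. MTT after 96 h: single worm, 0.5 mg/mL MTT, 30 min at 36.5 °C, formazan dissolved in DMSO 1 h at room temperature, absorbance 490 nm against DMSO blank.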

Onchocerca gutturosa [10] = assay: Mean motility score for treated Onchocerca gutturosa involving LLCMK2 feeder cells at a concentration of 3.05*10e-9 M at 2 h; summary of the method: as §3
Onchocerca gutturosa [11] = assay: Mean motility score for treated Onchocerca gutturosa involving LLCMK2 feeder cells at a concentration of 1.21*10e-8M at 72 h; summary of the method: as §2
Onchocerca gutturosa [12] = assay: Mean motility score for treated Onchocerca gutturosa involving LLCMK2 feeder cells at a concentration of 1.21*10e-8M at 168 h; summary of the method: as §2
Onchocerca gutturosa [13] = assay: Mean motility score for treated Onchocerca gutturosa involving LLCMK2 feeder cells at a concentration of 1.94*10e-7M at 24 h; summary of the method: as §2
Onchocerca gutturosa [14] = assay: Mean motility score for treated Onchocerca gutturosa involving LLCMK2 feeder cells at a concentration of 5*10e-5 M at 168 h; summary of the method: as §3
Onchocerca gutturosa [15] = assay: Colorimetric quantification of male Onchocerca gutturosa viability, expressed as % inhibition of formazan formation at 1.95*10e-7 M conc. by using tetrazolium Dye MTT assay
Summary of the method: (§4)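 Single intact male O. gutturosa, cultured with LLCMK2 feeder cells in MEM + 10% heat-inactivated FCS (5% CO2), drug added from DMSO (≤0.016% DMSO in controls). MTT read after 168 h: worm in 0.5 mg/mL MTT, 30 min at 36.5 °C, formazan solubilized in DMSO 1 h at room temperature, absorbance 490 nm vs DMSO blank.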

Onchocerca gutturosa [16] = assay: Mean motility score for treated Onchocerca gutturosa involving LLCMK2 feeder cells at a concentration of 3.1*10e-6 M at 1.5 h; summary of the method: as §3
Onchocerca gutturosa [17] = assay: Mean motility score for treated Onchocerca gutturosa involving LLCMK2 feeder cells at a concentration of 3.1*10e-6 M at 2.5 h; summary of the method: as §3
Onchocerca gutturosa [18] = assay: Mean motility score for treated Onchocerca gutturosa involving LLCMK2 feeder cells at a concentration of 4.88*10e-8M at 3 h; summary of the method: as §3
Onchocerca gutturosa [19] = assay: Mean motility score for treated Onchocerca gutturosa involving LLCMK2 feeder cells at a concentration of 3.1*10e-6 M at 3 h; summary of the method: as §3
Onchocerca gutturosa [20] = assay: Mean motility score for treated Onchocerca gutturosa involving LLCMK2 feeder cells at a concentration of 1.95*10e-8 M at 3.5 h; settings: in the assay text read “1.95*10e-7 M” for “1.95*10e-8 M”; summary of the method: as §2
Onchocerca gutturosa [21] = assay: Colorimetric quantification of male Onchocerca gutturosa viability, expressed as % inhibition of formazan formation at 3.1*10e-6 M conc. by using tetrazolium Dye MTT assay; summary of the method: as §4
Onchocerca gutturosa [22] = assay: Mean motility score for treated Onchocerca gutturosa involving LLCMK2 feeder cells at a concentration of 1.95*10e-8 M at 48 h; summary of the method: as §2
Onchocerca gutturosa [23] = assay: Mean motility score for treated Onchocerca gutturosa involving LLCMK2 feeder cells at a concentration of 1.95*10e-8 M at 72 h; summary of the method: as §2
Onchocerca gutturosa [24] = assay: Mean motility score for treated Onchocerca gutturosa involving LLCMK2 feeder cells at a concentration of 4.88*10e-8M at 168 h; summary of the method: as §3
Onchocerca gutturosa [25] = assay: Mean motility score for treated Onchocerca gutturosa involving LLCMK2 feeder cells at a concentration of 4.88*10e-8M at 24 h; summary of the method: as §3
Onchocerca gutturosa [26] = assay: Colorimetric quantification of male Onchocerca gutturosa viability, expressed as % inhibition of formazan formation at 3.05*10e-9 M conc. by using tetrazolium Dye MTT assay; summary of the method: as §4
Onchocerca gutturosa [27] = assay: Mean motility score for treated Onchocerca gutturosa involving LLCMK2 feeder cells at a concentration of 1.95*10e-8 M at 1 h; summary of the method: as §2
Onchocerca gutturosa [28] = assay: Mean motility score for treated Onchocerca gutturosa involving LLCMK2 feeder cells at a concentration of 4.88*10e-8M at 96 h; summary of the method: as §3
Onchocerca gutturosa [29] = assay: Mean motility score for treated Onchocerca gutturosa involving LLCMK2 feeder cells at a concentration of 4.88*10e-8M at 3.5 h; summary of the method: as §3
Onchocerca gutturosa [30] = assay: Mean motility score for treated Onchocerca gutturosa involving LLCMK2 feeder cells at a concentration of 3.1*10e-6 M at 2 h; summary of the method: as §3

C/C(=N\NC(S)=Nc1ccccc1N)c1ccccn1
Suppression (Brugia pahangi [1]): 100%
Motility (Onchocerca gutturosa [2]): 0
Motility (Onchocerca gutturosa [3]): 1.8
Motility (Onchocerca gutturosa [4]): 1.5
Motility (Onchocerca gutturosa [5]): 4
Motility (Onchocerca gutturosa [6]): 9.8
Suppression (Acanthocheilonema viteae): 100%
Suppression (Brugia pahangi [7]): 100%
Motility (Onchocerca gutturosa [8]): 7.5
Motility (Onchocerca gutturosa [9]): 9
Inhibition (Onchocerca volvulus): 53.8%
Motility (Onchocerca gutturosa [10]): 7.5
Motility (Onchocerca gutturosa [11]): 6.8
Motility (Onchocerca gutturosa [12]): 1
Motility (Onchocerca gutturosa [13]): 8

C/C(=N\NC(=S)N1CCCCCC1)c1ccccn1
Motility (Onchocerca gutturosa [14]): 0
Inhibition (Onchocerca gutturosa [15]): 70.4%
Motility (Onchocerca gutturosa [16]): 9.8
Motility (Onchocerca gutturosa [17]): 8.5
Motility (Onchocerca gutturosa [18]): 9
Motility (Onchocerca gutturosa [19]): 9.3
Motility (Onchocerca gutturosa [20]): 10
Inhibition (Onchocerca gutturosa [21]): 90.2%
Motility (Onchocerca gutturosa [22]): 2.5
Motility (Onchocerca gutturosa [23]): 1
Motility (Onchocerca gutturosa [24]): 0
Motility (Onchocerca gutturosa [25]): 4
Inhibition (Onchocerca gutturosa [26]): 19.5%
Motility (Onchocerca gutturosa [27]): 9.5
Motility (Onchocerca gutturosa [28]): 1.5
Motility (Onchocerca gutturosa [29]): 8.5
Motility (Onchocerca gutturosa [30]): 9.8
